Consider 16 compounds from ChEMBL document CHEMBL4177554, “Ester-to-amide rearrangement of ethanolamine-derived prodrugs of sobetirome with increased blood-brain barrier penetration” (Bioorg Med Chem, 2017).

The nature of data set [1]: AUC (0 to t) in C57Bl/6 mouse heart at 1.5 umol/kg, ip by LC-MS/MS analysis. Type of data set: ADME, organism-based. The settings on record: in vivo. The essentials: (§1)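 Male C57Bl/6 mice (8–10 wk) given a single i.p. dose of 1.5 μmol/kg in 50% DMSO/saline. Three mice per time point were killed at 0.25, 0.5, 1, 2, 4 and 8 h. Brain, liver, heart and kidney were homogenized with d6-sobetirome internal standard and acetonitrile-extracted, as was serum. Sobetirome was quantified by negative-ESI LC-MS/MS on C18. AUC0→t was computed over 8 h.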

Data set [2] can be described thus: AUC (0 to t) in C57Bl/6 mouse serum at 1.5 umol/kg, ip by LC-MS/MS analysis. Type of data set: ADME, organism-based. The settings on record: in vivo. The essentials:
as §1

Data set [3] in a line: AUC (0 to t) in C57Bl/6 mouse brain at 1.5 umol/kg, ip by LC-MS/MS analysis. To be noted: in vivo. The data set is classed as ADME, organism-based. The essentials:
as §1

A short description of data set [4]: Elimination half life in C57Bl/6 mouse at 3.05 umol/kg, iv by LC-MS/MS analysis. The data set is classed as ADME, organism-based. To be noted: in vivo, read-out: beta t1/2 (converted). The essentials: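 C57Bl/6 mice, n = 3 per cohort, dosed i.v. by tail vein at 3.05 μmol/kg or by oral gavage at 30.5 μmol/kg in 50% DMSO/saline. Serial serum samples were taken (i.v.: 5 min–8 h; p.o.: 10 min–8 h). Prodrug and sobetirome were quantified by LC-MS/MS. %F = (AUCp.o./AUCi.v.)·(dosei.v./dosep.o.)·100. t½ came from the log-concentration slope of the last five i.v. time points.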

Data set [5] can be described thus: AUC (0 to t) in C57Bl/6 mouse liver at 1.5 umol/kg, ip by LC-MS/MS analysis. The data set is classed as ADME, organism-based. To be noted: in vivo. The procedure, abridged:
as §1

Data set [6] in a line: Ratio of AUC (0 to t) in C57Bl/6 mouse brain to serum at 1.5 umol/kg, ip by LC-MS/MS analysis. The data set is classed as ADME, organism-based. The settings on record: read-out: Ratio AUC. The essentials: as §1
The nature of data set [7]: Drug uptake in C57Bl/6 mouse brain at 1.5 umol/kg, ip after 1 hr by LC-MS/MS analysis. To be noted: read-out: Drug uptake. Type of data set: ADME, organism-based. The procedure, abridged:
(§2)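 Single i.p. dose of 1.5 μmol/kg in 50% DMSO/saline to male C57Bl/6 mice (8–10 wk), n = 3. Agents were given as amide-rearranged isomers where rearrangement occurs. Whole brain and blood were taken at 1 h. Sobetirome was measured by LC-MS/MS with d6-sobetirome internal standard, and the brain/serum ratio was calculated. Values are mean with SEM.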

The test system of data set [8] is Mus musculus. Briefly: Oral bioavailability in C57Bl/6 mouse at 30.5 umol/kg administered via oral gavage by LC-MS/MS analysis. The settings on record: in vivo.
A short description of data set [9]: Ratio of drug level in C57Bl/6 mouse brain to serum at 1.5 umol/kg, ip after 1 hr by LC-MS/MS analysis. Type of data set: ADME, organism-based. The procedure, abridged:
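Male C57Bl/6 mice, 8–10 weeks old, given one i.p. dose of 1.5 μmol/kg in 50% DMSO/saline. Whole brain and blood taken 1 h later; serum obtained from blood clotted on ice ≥30 min and spun at 7,500 × g for 15 min. d6-sobetirome internal standard added, acetonitrile extraction, sobetirome quantified by negative-ESI LC-MS/MS. Mean of n = 3 mice, SEM.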

The subject of data set [10] is Mus musculus. The data set can be described thus: Upregulation of Hr expression levels in ip dosed mouse brain for 7 days measured after 2 hrs post last dose by […] green dye-based qPCR analysis. Type of data set: functional. The essentials:
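Mice, n = 3 per dose, received six i.p. doses in 1:1 saline/DMSO. Brains were collected 2 h post-injection. RNA was extracted with Trizol and a column kit with DNase treatment, and cDNA was diluted two-fold. Hairless was measured by qPCR, normalized to GAPDH, by comparative CT. ED50 ± SEM came from a sigmoidal dose–response fit. Run in triplicate.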
(In general: In qPCR the cycle at which signal appears reflects the starting amount.)

Data set [11] in a line: AUC (0 to t) in C57Bl/6 mouse kidney at 1.5 umol/kg, ip by LC-MS/MS analysis. Type of data set: ADME, organism-based. The settings on record: in vivo. The procedure, abridged:
as §1

A short description of data set [12]: Prodrug activation in C57Bl/6 mouse brain assessed as sobetirome level at 1.5 umol/kg, ip after 1 hr by LC-MS/MS analysis. Type of data set: organism-based. To be noted: in vivo. The essentials: as §2
Data set [13] can be described thus: Ratio of drug level in C57Bl/6 mouse brain to serum assessed as sobetirome level at 1.5 umol/kg, ip after 1 hr by LC-MS/MS analysis. The data set is classed as ADME, organism-based. The procedure, abridged:
as §2

Data set [14] is described as follows: AUC (0 to t) in C57Bl/6 mouse serum assessed as sobetirome level at 1.5 umol/kg, ip by LC-MS/MS analysis. Type of data set: ADME, organism-based. To be noted: in vivo. The essentials:
as §1

Data set [15] in a line: AUC (0 to t) in C57Bl/6 mouse liver assessed as sobetirome level at 1.5 umol/kg, ip by LC-MS/MS analysis. Type of data set: ADME, organism-based. The settings on record: in vivo. The procedure, abridged:
as §1

The nature of data set [16]: AUC (0 to t) in C57Bl/6 mouse kidney assessed as sobetirome level at 1.5 umol/kg, ip by LC-MS/MS analysis. Type of data set: ADME, organism-based. To be noted: in vivo. The essentials: as §1
The subject of data set [17] is Mus musculus. Briefly: Total oral bioavailability in C57Bl/6 mouse assessed as sobetirome level at 30.5 umol/kg administered via oral gavage by LC-MS/MS analysis. The settings on record: in vivo.
Data set [18] in a line: AUC (0 to t) in C57Bl/6 mouse heart assessed as sobetirome level at 1.5 umol/kg, ip by LC-MS/MS analysis. The settings on record: in vivo. Type of data set: ADME, organism-based. The procedure, abridged: as §1
Data set [19] in a line: AUC (0 to t) in C57Bl/6 mouse brain assessed as sobetirome level at 1.5 umol/kg, ip by LC-MS/MS analysis. The data set is classed as ADME, organism-based. The settings on record: in vivo. The procedure, abridged: as §1

Broadly, the ED50 is the midpoint of the dose-response relation. Higher therefore signals weaker potency.

Take `Cc1cc(OCC(=O)O)cc(C)c1Cc1ccc(O)c(C(C)C)c1` [SOBETIROME]: the AUCt in data set [1] was found to be 180.3 ng·h/g; in data set [2] it was 472.6 ng·h/g; in data set [3], 9.9 ng·h/g; in [5], 2235 ng·h/g; in data set [11], 686.8 ng·h/g. The half-life in [4] was 7.12 h. The Kp in data set [6] was found to be 0.02. For the same compound, the concentration at 1 h in data set [7] amounted to 2.32 ng/g. In the data set on Mus musculus [8], the F is 92%. For the same compound, in data set [9], the Kp at 1 h is 0.037. Also, the Activity result in the data set with Mus musculus [10] was “Dose-dependent effect”. Also, the ED50 in the data set with Mus musculus [10] was found to be 1.8 µmol/kg.
Consider `Cc1cc(OCC(=O)OC(C)CCN)cc(C)c1Cc1ccc(O)c(C(C)C)c1` (configuration not stated), for which the Activity in data set [12] was found to be 4.46 ng/g. For the same compound, the Ratio in [13] was 0.33.
In the same order, the values of `Cc1cc(OCC(=O)OC(C)CNC(C)C)cc(C)c1Cc1ccc(O)c(C(C)C)c1` (configuration not stated) are 0.48 ng/g and 0.23.
The matching figures for `CNCCOC(=O)COc1cc(C)c(Cc2ccc(O)c(C(C)C)c2)c(C)c1`: 6.33 ng/g and 0.21.
Consider `CNCC(OC(=O)COc1cc(C)c(Cc2ccc(O)c(C(C)C)c2)c(C)c1)C(C)C` (configuration not stated), for which the Activity in data set [12] was determined as 1.79 ng/g. Moreover, the Ratio in data set [13] stood at 0.024.
In the same order, the values of `Cc1cc(OCC(=O)OC2(C(F)(F)F)CNC2)cc(C)c1Cc1ccc(O)c(C(C)C)c1` are 5.14 ng/g and 0.13.
In the same order, the values of `Cc1cc(OCC(=O)OC(C)CN)cc(C)c1Cc1ccc(O)c(C(C)C)c1` (configuration not stated) are 5.92 ng/g and 0.21.
As for `Cc1cc(OCC(=O)NC[C@H](C)O)cc(C)c1Cc1ccc(O)c(C(C)C)c1`, the Drug metabolism result in data set [12] is “Metabolite_Detected”.
Turning to `Cc1cc(OCC(=O)OC(CN)C(F)(F)F)cc(C)c1Cc1ccc(O)c(C(C)C)c1` (configuration not stated), the Activity in data set [12] is reported as 5.23 ng/g. In data set [13], the Ratio was 0.2.
Take `Cc1cc(OCC(=O)OCCN)cc(C)c1Cc1ccc(O)c(C(C)C)c1`: the Activity in [12] stood at 4.92 ng/g. The Ratio in [13] stood at 0.066.
In the same order, the values of `CCC(CN)OC(=O)COc1cc(C)c(Cc2ccc(O)c(C(C)C)c2)c(C)c1` (configuration not stated) are 4.26 ng/g and 0.41.
The matching figures for `Cc1cc(OCC(=O)OC(C)(C)CN)cc(C)c1Cc1ccc(O)c(C(C)C)c1`: 0.4 ng/g and 1.22.
In the same order, the values of `Cc1cc(OCC(=O)O[C@H](C)CN)cc(C)c1Cc1ccc(O)c(C(C)C)c1` are 8.12 ng/g and 0.19.
For the compound `Cc1cc(OCC(=O)O[C@@H](C)CN)cc(C)c1Cc1ccc(O)c(C(C)C)c1`, the AUCt in data set [14] turned out to be 136.5 ng·h/g; in data set [15], 1017 ng·h/g; in data set [16] it was 283.8 ng·h/g; in data set [18] it was 57.2 ng·h/g; in [19], 17.2 ng·h/g. Besides, in data set [4], the half-life is 6.96 h. In addition, the Kp in [6] worked out at 0.13. The Activity in data set [12] is 8.26 ng/g; in the data set on Mus musculus [10], “Dose-dependent effect”. Also, the Ratio in [13] came to 0.47. The F in the data set on Mus musculus [8] is recorded as 36%; with Mus musculus [17], 56%. This compound also gave an ED50 in the data set on Mus musculus [10] of 1 µmol/kg.
Take `CNCC(C)OC(=O)COc1cc(C)c(Cc2ccc(O)c(C(C)C)c2)c(C)c1` (configuration not stated): in data set [12], the Activity was determined as 5.12 ng/g. Further, in data set [13], the Ratio was 0.23.
In the same order, the values of `Cc1cc(OCC(=O)OC(CN)C(C)C)cc(C)c1Cc1ccc(O)c(C(C)C)c1` (configuration not stated) are 3.38 ng/g and 0.045.
